Assay results from ChEMBL document CHEMBL4304781, “Development of Highly Selective Pyrimidine-Based Aldosterone Synthase (CYP11B2) Inhibitors” (ACS Med Chem Lett, 2019).
Values after ≈ are worked out from the molar mass of the structure shown.

How the values were obtained:
[1] = target: T1, Cytochrome P450 11B1, mitochondrial (Homo sapiens, UniProt P15538); test: Inhibition of human recombinant CYP11B1 using deoxycortisol as substrate incubated for 60 mins by cell-based HPLC analysis; type: ADME
T1 sequence (P15538 whole entry): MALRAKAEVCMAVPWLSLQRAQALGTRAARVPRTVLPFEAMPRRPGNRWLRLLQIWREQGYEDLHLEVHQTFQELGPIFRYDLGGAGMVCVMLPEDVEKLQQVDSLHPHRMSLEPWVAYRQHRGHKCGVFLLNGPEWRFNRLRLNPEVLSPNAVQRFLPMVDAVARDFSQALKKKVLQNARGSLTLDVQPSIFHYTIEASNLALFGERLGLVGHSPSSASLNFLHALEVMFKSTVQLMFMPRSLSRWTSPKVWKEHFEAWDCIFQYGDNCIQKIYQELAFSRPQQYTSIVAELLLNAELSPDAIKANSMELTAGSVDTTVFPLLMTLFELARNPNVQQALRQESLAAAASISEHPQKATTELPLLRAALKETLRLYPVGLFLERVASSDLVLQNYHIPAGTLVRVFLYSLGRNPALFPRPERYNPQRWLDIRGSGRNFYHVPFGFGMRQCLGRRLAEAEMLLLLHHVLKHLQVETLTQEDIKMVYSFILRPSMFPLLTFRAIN
How it was run: (§1)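 Recombinant human CYP11B2 or CYP11B1. Substrate and product steroids both monitored by HPLC-MS. Selectivity taken as CYP11B1 IC50 / CYP11B2 IC50.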

[2] = target: T2, Cytochrome P450 11B2, mitochondrial (Homo sapiens, UniProt P19099); test: Inhibition of human recombinant CYP11B2 using deoxycorticosterone as substrate incubated for 90 mins by cell-based HPLC analysis; how it was run: as §1
T2 sequence (P19099 whole entry): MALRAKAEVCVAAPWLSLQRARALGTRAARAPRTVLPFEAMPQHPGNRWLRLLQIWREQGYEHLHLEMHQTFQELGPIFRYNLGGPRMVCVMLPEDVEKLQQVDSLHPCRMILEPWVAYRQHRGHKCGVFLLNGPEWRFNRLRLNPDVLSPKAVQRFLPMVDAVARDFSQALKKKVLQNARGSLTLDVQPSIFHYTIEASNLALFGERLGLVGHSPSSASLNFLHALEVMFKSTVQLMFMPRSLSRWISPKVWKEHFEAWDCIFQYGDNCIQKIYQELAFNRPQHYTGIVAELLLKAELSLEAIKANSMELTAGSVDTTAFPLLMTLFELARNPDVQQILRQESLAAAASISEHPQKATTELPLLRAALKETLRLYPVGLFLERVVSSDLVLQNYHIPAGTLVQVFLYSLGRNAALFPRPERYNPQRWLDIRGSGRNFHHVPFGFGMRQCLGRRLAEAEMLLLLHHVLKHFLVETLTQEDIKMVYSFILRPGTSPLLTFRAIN

Homo sapiens [3] = species on record: Homo sapiens; test: Selectivity index, ratio of IC50 for human recombinant CYP11B1 to IC50 for human recombinant CYP11B2; how it was run: as §1
[4] = Stability in cynomolgus monkey liver microsomes assessed as parent compound remaining at 1 uM measured after 65 mins by LC/MS-MS analysis; type: ADME, Macaca fascicularis, Microsome; settings: read-out: Stability
How it was run: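 Parent compound percentage remaining after 65 min incubation with cynomolgus monkey liver microsomes.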

[5] = Tmax in cynomolgus monkey at 1 mg/kg, po measured after 24 or 72 hrs; type: ADME, organism-based, Macaca fascicularis; settings: in vivo
How it was run: (§2)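 Male cynomolgus monkeys dosed orally at 1 mg/kg in 0.5% CMC, 0.1% Tween-80, 1% DMSO. Plasma drug concentrations followed out to 24 or 72 h. Cmax, Tmax, AUC0-24 and t1/2 derived from plasma levels.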

[6] = AUC (0 to 24 hrs) in cynomolgus monkey at 1 mg/kg, po measured after 24 or 72 hrs; type: ADME, organism-based, Macaca fascicularis; design: time < 24 hr, dose 1 mg/kg, route oral; settings: in vivo; how it was run: as §2
[7] = Cmax in cynomolgus monkey at 1 mg/kg, po measured after 24 or 72 hrs; type: ADME, organism-based, Macaca fascicularis; design: dose 1 mg/kg, route oral; settings: in vivo; how it was run: as §2
[8] = Half life in cynomolgus monkey at 1 mg/kg, po measured after 24 or 72 hrs; type: ADME, organism-based, Macaca fascicularis; settings: in vivo; how it was run: as §2
Cynomolgus monkey [9] = test: In vivo inhibition of CYP11B2 in cynomolgus monkey assessed as reduction in ACTH-induced plasma aldosterone AUC at 3 mg/kg, po administered 10 mins prior to ACTH stimulation for 7 days relative to control; type: functional; settings: Macaca fascicularis
How it was run: (§3)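 Conscious male cynomolgus monkeys. Day 1: vehicle, then ACTH challenge to drive adrenal steroidogenesis. Repeated after 7-day recovery with oral compound at 0.2, 1 and 3 mg/kg given 10 min before ACTH. Plasma aldosterone, cortisol, DOC and 11-deoxycortisol measured and AUCs calculated. Day 8 change expressed against each animal's own day 1 steroid AUC.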

Homo sapiens [10] = species on record: Homo sapiens; test: Selectivity index, ratio of IC50 for CYP3A4 (unknown origin) to IC50 for human recombinant CYP11B2
[11] = Fraction unbound in cynomolgus monkey plasma incubated for 6 hrs by HPLC-MS/MS analysis; type: ADME, cell-free, Macaca fascicularis
Cynomolgus monkey [12] = test: Effect on ACTH-induced cortisol level in cynomolgus monkey at 0.2 to 3 mg/kg, po administered 10 mins prior to ACTH stimulation for 7 days; type: ADME, organism-based, Macaca fascicularis; settings: in vivo; how it was run: as §3
[13] = Inhibition of cynomolgus monkey CYP11B2; design: species or system Macaca fascicularis
Homo sapiens [14] = species on record: Homo sapiens; test: Selectivity index, ratio of IC50 for CYP2C19 (unknown origin) to IC50 for human recombinant CYP11B2
Cynomolgus monkey [15] = test: In vivo inhibition of CYP11B2 in cynomolgus monkey assessed as reduction in ACTH-induced plasma aldosterone AUC at 1 mg/kg, po administered 10 mins prior to ACTH stimulation for 7 days relative to control; type: functional; settings: Macaca fascicularis; how it was run: as §3
Cynomolgus monkey [16] = test: In vivo inhibition of CYP11B2 in cynomolgus monkey assessed as reduction in ACTH-induced plasma aldosterone AUC administered orally 10 mins prior to ACTH stimulation for 7 days; type: functional, organism-based; settings: Macaca fascicularis; how it was run: as §3
Cynomolgus monkey [17] = test: In vivo inhibition of CYP11B2 in cynomolgus monkey assessed as reduction in ACTH-induced plasma aldosterone AUC at 0.2 mg/kg, po administered 10 mins prior to ACTH stimulation for 7 days relative to control; type: functional; settings: Macaca fascicularis; how it was run: as §3
Homo sapiens [18] = species on record: Homo sapiens; test: Selectivity index, ratio of IC50 for CYP17 (unknown origin) to IC50 for human recombinant CYP11B2
Cynomolgus monkey [19] = test: Effect on ACTH-induced DOC level in cynomolgus monkey at 0.2 to 3 mg/kg, po administered 10 mins prior to ACTH stimulation for 7 days; type: ADME, organism-based, Macaca fascicularis; settings: in vivo; how it was run: as §3
[20] = Inhibition of cynomolgus monkey CYP11B1; type: ADME, Macaca fascicularis
[21] = Thermodynamic solubility in phosphate free buffer pH 7.4 incubated for 24 hrs by HPLC/LCMS-MS based shake flask method; type: physicochemical; settings: read-out: Therm_solubility
Aromatase = target: T3, Aromatase (Homo sapiens, UniProt P11511); test: Inhibition of CYP19 (unknown origin)
T3 sequence (P11511 whole entry): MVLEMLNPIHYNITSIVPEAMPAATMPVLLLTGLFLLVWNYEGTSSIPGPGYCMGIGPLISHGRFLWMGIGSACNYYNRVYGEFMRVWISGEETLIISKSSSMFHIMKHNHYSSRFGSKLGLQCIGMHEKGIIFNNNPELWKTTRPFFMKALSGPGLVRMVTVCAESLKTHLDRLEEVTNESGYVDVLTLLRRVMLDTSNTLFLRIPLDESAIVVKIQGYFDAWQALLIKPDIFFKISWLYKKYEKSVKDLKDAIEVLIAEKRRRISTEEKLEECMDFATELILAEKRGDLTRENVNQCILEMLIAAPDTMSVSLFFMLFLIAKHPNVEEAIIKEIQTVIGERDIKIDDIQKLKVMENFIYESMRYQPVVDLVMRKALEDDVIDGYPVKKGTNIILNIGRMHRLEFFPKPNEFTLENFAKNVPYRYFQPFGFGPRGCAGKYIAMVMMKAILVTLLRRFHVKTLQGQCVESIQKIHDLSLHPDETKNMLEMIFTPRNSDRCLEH

Homo sapiens [22] = species on record: Homo sapiens; test: Selectivity index, ratio of IC50 for CYP2D6 (unknown origin) to IC50 for human recombinant CYP11B2
Homo sapiens [23] = species on record: Homo sapiens; test: Selectivity index, ratio of IC50 for CYP2C9 (unknown origin) to IC50 for human recombinant CYP11B2
Macaca fascicularis = species on record: Macaca fascicularis; test: Selectivity index, ratio of IC50 for cynomolgus monkey CYP11B1 to IC50 for cynomolgus monkey CYP11B2
Cynomolgus monkey [24] = test: Effect on ACTH-induced 11-deoxycortisol level in cynomolgus monkey at 0.2 to 3 mg/kg, po administered 10 mins prior to ACTH stimulation for 7 days; type: ADME, organism-based, Macaca fascicularis; settings: in vivo; how it was run: as §3
Homo sapiens [25] = species on record: Homo sapiens; test: Selectivity index, ratio of IC50 for CYP19 (unknown origin) to IC50 for human recombinant CYP11B2

| IC50 [1] | IC50 [2] | Ratio IC50 (Homo sapiens [3]) | remaining at 65 min, 1 µM [4] | Tmax [5] | AUC(0-t) at 24 h [6] | Cmax [7] | half-life [8] | Compound | also measured |
| --- | --- | --- | --- | --- | --- | --- | --- | --- | --- |
| 4520 nM | 62 nM | 73 |  |  |  |  |  | Fc1ccc2nc(-c3cncs3)n(C3CC3)c2c1 |  |
| 4630 nM | 29 nM | 159 | 6% |  |  |  |  | CN(C)c1ncncc1-c1nc2cc(F)c(F)cc2n1C1CC1 |  |
| 4990 nM | 13 nM | 383 | 85% |  |  |  |  | N#Cc1ncncc1-c1nc2cc(F)c(F)cc2n1C1CC1 |  |
| 3330 nM | 8 nM | 416 | 78% |  |  |  |  | CCc1ncncc1-c1nc2cc(F)c(F)cc2n1C1CC1 |  |
| 9070 nM | 1060 nM | 8.5 |  |  |  |  |  | Fc1ccc2nc(-n3ccnn3)n(C3CC3)c2c1 |  |
|  |  | 244 | 72% | 0.5 h | 3 µM·h | 1260 nM | 4.2 h | Cc1ncncc1-c1nc2cc(F)c(F)cc2n1C1CC1 |  |
| 4770 nM | 25 nM | 190 | 99% | 2 h | 7.8 µM·h | 410 nM | 30 h | Fc1cc2nc(-c3cncnc3C(F)(F)F)n(C3CC3)c2cc1F | inhibition in vivo at 3 mg/kg (Cynomolgus monkey [9]): 93%; Ratio IC50 (Homo sapiens [10]): > 1000; fraction unbound at 6 h [11]: 0.16; Activity (Cynomolgus monkey [12]): Non-Toxic; IC50 [13]: 13 nM; Ratio IC50 (Homo sapiens [14]): > 1000; inhibition in vivo at 1 mg/kg (Cynomolgus monkey [15]): 88%; inhibition (Cynomolgus monkey [16]): Dose-dependent effect; inhibition in vivo at 0.2 mg/kg (Cynomolgus monkey [17]): 68%; Ratio IC50 (Homo sapiens [18]): > 1000; Activity (Cynomolgus monkey [19]): Non-Toxic; IC50 [20]: 8850 nM; solubility thermodynamic at 24 h [21]: 9 µM (≈ 3.06 µg/mL); IC50 (Aromatase): 6440 nM; Ratio IC50 (Homo sapiens [22]): > 1000; Ratio IC50 (Homo sapiens [23]): > 1000; Ratio IC50 (Macaca fascicularis): 702; Activity (Cynomolgus monkey [24]): Non-Toxic; Ratio IC50 (Homo sapiens [25]): 250 |
| 2030 nM | 9 nM | 226 | 84% | 2 h | 8.3 µM·h | 1000 nM | 5.4 h | N#Cc1ccc2nc(-c3cncnc3C(F)F)n(C3CC3)c2c1 |  |
| 3930 nM | 29 nM | 135 | 101% | 2 h | 32.2 µM·h | 2880 nM | 7.5 h | N#Cc1ccc2nc(-c3cncnc3C(F)F)n(C3CC3)c2n1 |  |
| > 10000 nM | 541 nM | > 18 |  |  |  |  |  | Fc1ccc2nc(-c3cnccn3)n(C3CC3)c2c1 |  |
| > 10000 nM | 172 nM | > 58 |  |  |  |  |  | Fc1cc2nc(-c3cncnc3C3CC3)n(C3CC3)c2cc1F |  |
